Reference: PMC7881365 (Xenobiotica; the fate of foreign compounds in biological …, 2020)

What was measured:
Hela and SH-SY5Y cells = settings: ref Fatokun et al. (2013; 2014); cited from earlier work
CYP1B1.3 = target: T1, CYP1B1.3 (Homo sapiens, UniProt Q16678); assay type: in vitro ADME; settings: peak intensities
T1 sequence (Q16678 1-543): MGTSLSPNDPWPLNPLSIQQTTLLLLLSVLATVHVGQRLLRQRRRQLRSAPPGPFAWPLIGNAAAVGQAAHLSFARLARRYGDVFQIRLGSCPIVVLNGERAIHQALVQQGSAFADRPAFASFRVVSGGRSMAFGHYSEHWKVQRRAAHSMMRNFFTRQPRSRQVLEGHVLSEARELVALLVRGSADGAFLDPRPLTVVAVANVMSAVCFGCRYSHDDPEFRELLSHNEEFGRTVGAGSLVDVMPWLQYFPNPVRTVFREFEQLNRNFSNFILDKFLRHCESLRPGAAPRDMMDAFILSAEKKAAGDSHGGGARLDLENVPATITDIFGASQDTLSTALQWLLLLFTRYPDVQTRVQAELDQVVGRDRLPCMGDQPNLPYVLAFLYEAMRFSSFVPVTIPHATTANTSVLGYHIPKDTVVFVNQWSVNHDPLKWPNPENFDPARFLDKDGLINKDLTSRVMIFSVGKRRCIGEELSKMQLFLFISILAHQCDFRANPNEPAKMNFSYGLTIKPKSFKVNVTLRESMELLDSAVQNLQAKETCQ

CYP2B6 = target: T2, CYP2B6 (Homo sapiens, UniProt P20813); assay type: in vitro ADME; settings: peak intensities
T2 sequence (P20813 1-491): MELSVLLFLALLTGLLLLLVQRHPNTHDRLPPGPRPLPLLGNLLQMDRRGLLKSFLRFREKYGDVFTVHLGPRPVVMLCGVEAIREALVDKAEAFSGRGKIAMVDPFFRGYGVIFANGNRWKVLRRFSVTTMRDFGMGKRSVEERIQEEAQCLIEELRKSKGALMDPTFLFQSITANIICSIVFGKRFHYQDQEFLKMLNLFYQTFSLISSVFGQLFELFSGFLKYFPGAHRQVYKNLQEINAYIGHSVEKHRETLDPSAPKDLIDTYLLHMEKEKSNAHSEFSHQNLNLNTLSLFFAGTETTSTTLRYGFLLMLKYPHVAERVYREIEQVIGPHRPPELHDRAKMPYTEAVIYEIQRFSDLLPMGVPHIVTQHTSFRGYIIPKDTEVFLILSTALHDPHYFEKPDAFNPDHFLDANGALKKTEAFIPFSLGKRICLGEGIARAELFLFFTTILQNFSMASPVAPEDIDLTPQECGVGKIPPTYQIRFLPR
Procedure, shortened: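 E. coli membranes co-expressing CYP2B6 and NADPH-P450 reductase (50 pmol P450) incubated with 60 µM methoxyflavone test compound at 37 °C for 20 min. Reaction started after 1 min preincubation with NADPH-generating system (0.5 mM NADP+, 5 mM glucose 6-phosphate, 0.5 unit/mL glucose 6-phosphate dehydrogenase). Stopped with ice-cold CH3CN, then centrifuged. Supernatant analysed by LC-MS/MS (positive ESI); products reported as peak intensities, from two or three determinations.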

CYP1B1.1 = target: T3, CYP1B1.1 (Homo sapiens, UniProt Q16678); assay type: in vitro ADME; settings: peak intensities
T3 sequence (Q16678 1-543): T1 sequence (Q16678 1-543)

CYP1A2 = target: T4, CYP1A2 (Homo sapiens, UniProt P05177); assay type: in vitro ADME; settings: peak intensities
T4 sequence (P05177 1-516): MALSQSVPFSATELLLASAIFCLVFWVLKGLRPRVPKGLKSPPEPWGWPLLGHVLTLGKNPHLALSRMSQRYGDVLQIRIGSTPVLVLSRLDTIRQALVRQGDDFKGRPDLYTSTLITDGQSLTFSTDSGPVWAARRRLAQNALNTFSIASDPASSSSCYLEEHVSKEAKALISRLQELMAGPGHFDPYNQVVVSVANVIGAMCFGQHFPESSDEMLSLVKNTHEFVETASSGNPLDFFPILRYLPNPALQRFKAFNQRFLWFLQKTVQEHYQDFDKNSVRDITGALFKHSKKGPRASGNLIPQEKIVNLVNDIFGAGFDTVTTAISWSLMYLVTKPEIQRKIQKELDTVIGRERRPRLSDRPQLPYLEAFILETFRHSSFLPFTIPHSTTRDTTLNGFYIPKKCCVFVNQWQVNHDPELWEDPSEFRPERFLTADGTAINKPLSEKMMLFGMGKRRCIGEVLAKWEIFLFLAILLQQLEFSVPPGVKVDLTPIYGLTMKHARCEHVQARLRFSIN

CYP1A1 = target: T5, CYP1A1 (Homo sapiens, UniProt P04798); assay type: in vitro ADME; settings: peak intensities
T5 sequence (P04798 1-512): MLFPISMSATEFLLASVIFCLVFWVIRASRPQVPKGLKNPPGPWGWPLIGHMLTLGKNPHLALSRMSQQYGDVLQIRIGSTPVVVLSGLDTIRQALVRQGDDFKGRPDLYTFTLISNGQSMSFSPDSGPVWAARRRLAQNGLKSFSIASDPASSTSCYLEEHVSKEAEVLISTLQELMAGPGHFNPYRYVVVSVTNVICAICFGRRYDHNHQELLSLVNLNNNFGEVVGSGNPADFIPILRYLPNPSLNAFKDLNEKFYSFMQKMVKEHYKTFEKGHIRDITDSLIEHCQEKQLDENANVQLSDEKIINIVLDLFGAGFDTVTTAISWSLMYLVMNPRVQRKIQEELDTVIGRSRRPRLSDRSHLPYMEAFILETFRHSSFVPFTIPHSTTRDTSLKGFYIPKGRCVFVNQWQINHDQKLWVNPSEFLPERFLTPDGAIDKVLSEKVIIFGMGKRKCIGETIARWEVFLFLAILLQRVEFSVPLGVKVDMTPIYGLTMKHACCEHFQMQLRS
Procedure, shortened: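 Reconstituted system: purified E. coli-expressed CYP1A1 (50 pmol), NADPH-P450 reductase (100 pmol), DLPC (50 µg), no b5. Incubated with 60 µM methoxyflavone test compound at 37 °C for 20 min after 1 min preincubation, started with NADPH-generating system (0.5 mM NADP+, 5 mM glucose 6-phosphate, 0.5 unit/mL dehydrogenase). Quenched with ice-cold CH3CN and centrifuged. LC-MS/MS positive ESI; product as peak intensity, two or three determinations.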

formation of 2′Me239a (possibly 2′OHF) (CYP1B1.3)	formation of 2′Me255a (m/z 255 product) (CYP1B1.3)	formation of 2′Me239a (possibly 2′OHF) (CYP2B6)	formation of 2′Me255a (m/z 255 product) (CYP2B6)	formation of 2′Me239a (possibly 2′OHF) (CYP1B1.1)	formation of 2′Me255a (m/z 255 product) (CYP1B1.1)	formation of 2′Me255a (m/z 255 product) (CYP1A2)	formation of 2′Me255a (m/z 255 product) (CYP1A1)	Structure (SMILES)	prevention of decreases in cell viability caused by N-methyl-N′-nitro-N-nitrosoguanine (Hela and SH-SY5Y cells)
								COc1ccc(-c2cc(=O)c3ccccc3o2)cc1OC [3′,4′-dimethoxyflavone, reference compound]	effectively prevent decreases in cell viability
								COc1ccc(-c2cc(=O)c3ccccc3o2)cc1 [4′MeF, 4′-methoxyflavone]	effectively prevent decreases in cell viability
highly active	very low levels	highly active	very low levels	highly active	very low levels	very low levels	very low levels	COc1ccccc1-c1cc(=O)c2ccccc2o1 [2′MeF, 2′-methoxyflavone]	
